Bioassay records as filed in PubChem BioAssay.
Hits are enriched below; roughly 2.7% of the tested compounds scored in any of these assays.
PRMT1 FP inh = blocks human protein arginine methyltransferase 1; recombinant PRMT1, activity-based probe fluorescence polarization; hit rate 1.3% among 370,000; Q99873; AID 652257; inhibition, % at 2.79 µM;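 active = inhibition above about 21% made by adding two undisclosed values, limit read from the data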
Target sequence (Q99873 whole entry, looked up): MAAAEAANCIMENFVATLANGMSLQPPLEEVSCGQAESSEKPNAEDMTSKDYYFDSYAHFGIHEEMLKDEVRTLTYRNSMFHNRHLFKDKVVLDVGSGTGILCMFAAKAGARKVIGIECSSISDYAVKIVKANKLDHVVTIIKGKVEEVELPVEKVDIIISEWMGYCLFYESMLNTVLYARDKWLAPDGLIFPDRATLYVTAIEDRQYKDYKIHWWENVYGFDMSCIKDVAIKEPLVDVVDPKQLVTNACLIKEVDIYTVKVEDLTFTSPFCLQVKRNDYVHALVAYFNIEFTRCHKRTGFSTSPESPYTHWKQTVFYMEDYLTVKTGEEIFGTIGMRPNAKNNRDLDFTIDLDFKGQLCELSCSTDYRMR
GSTO1 counter = counter-screen for RBBP9 inhibitors: inhibitors of human GSTO1; P78417; recombinant GSTO1, activity-based probe fluorescence polarization; inhibition, % at 5.96 µM; hit rate 1.1% among 300,000; AID 1974;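 active = inhibition above the campaign mean inhibition plus 3 SD, cut at about 35% in these data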;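 note: 0% = GSTO1-1 with DMSO and 100% = wells lacking GSTO1-1 enzyme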
RBBP9 inhibitor = inhibitors of human serine hydrolase RBBP9 | O75884 | recombinant RBBP9, FP-Rh probe fluorescence polarization | inhibition, % at 7.94 µM | hit rate 0.2% among 220,000;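 active = inhibition above the campaign mean of all tested compounds plus 3 SD, cut at about 14% in these data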;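 note: plate controls were DMSO wells with RBBP9 for no effect and wells lacking RBBP9 protein for full effect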
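Test system: recombinant human RBBP9; Timing: 30 min then 45 min, 25 °C; Detection: fluorescence polarization; Control set: RBBP9 with DMSO as uninhibited control, no-protein wells as full inhibition; Compound dosing: one concentration, 7.94 µM nominal, 0.794% DMSO; Probe or stimulus: FP-Rh activity-based probe, 375 nM before mixing.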
PAD4 FP inh = PAD4 (human) enzyme inhibition. hit rate 0.41% among 330,000. recombinant PAD4, RCA probe fluorescence polarization. inhibition, % at 6.36 µM. AID 485272;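 active = percent inhibition above a cutoff equal to the mean of all tested compounds plus 3 SD, cut at about 15% in these data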;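 note: 0% = PAD4 with RCA probe and DMSO and 100% = probe without PAD4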
SIAE inh = human SIAE inhibition, primary screen; hit rate 0.69% among 370,000; inhibition, % at 9.66 µM; SIAE FP-Rh probe binding, fluorescence polarization;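 active = inhibition above a cutoff: mean of compounds within the control limits plus 3 SD of those, cut at about 17% in these data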;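 note: 0% = plate median of compound wells and 100% = probe without SIAE protein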
GSTO1 confirm = GSTO1 (human) inhibition, confirmation. hit rate 54% among 2,400. shares compounds with GSTO1 counter. recombinant GSTO1, probe fluorescence polarization. inhibition, % at 5.96 µM;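 active = inhibition above the primary screen's cutoff, its mean inhibition plus 3 SD, cut at about 35% in these data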;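 note: loss of polarization as inhibitors block binding of rhodamine sulfonate ester activity probe; 0% = GSTO1 with DMSO and 100% = wells lacking GSTO1 enzyme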
GSTO1 recomb ABPP = GSTO1 (human) inhibition by gel ABPP; shares compounds with GSTO1 counter; recombinant GSTO1, gel ABPP SE-Rh probe fluorescence; inhibition, % at 1 µM; hit rate 30% among 130;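 active = inhibition of the enzyme GSTO1 above about 75%, limit read from the data; inactive = inhibition below that limit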
Numbers without * were called inactive; nt = no result given.

SMILES | PRMT1 FP inh | GSTO1 counter | RBBP9 inhibitor | PAD4 FP inh | SIAE inh | GSTO1 confirm | others
O=C(CSc1ncc(-c2ccccc2)n1C1CCCC1)N1CCc2ccccc21 | -0.2 | 39.3* | 4.5 | -3.2 | -1.5 | 22.2
O=C(OCC(=O)N1CCCCC1)c1cc(NS(=O)(=O)c2ccc(Cl)c([N+](=O)[O-])c2)ccc1O | 1.0 | 51.2* | -3.1 | -6.0 | -0.7 | 56.5*
Clc1ccc2nc3c4ccccc4cnn3c2c1 | -0.4 | -7.5 | -6.7 | 2.2 | -5.9 | nt
CCOCCc1nnc(NC(=O)c2ccc(OC)c(OC)c2)s1 | -2.8 | -2.7 | -6.2 | 10.4 | -8.4 | nt
CCOC(=O)N1CCN(CC(=O)Nc2ccc(F)cc2F)CC1 | 0.0 | 43.0* | -4.6 | -1.3 | 1.3 | 9.6
CCOC(=O)c1ccc2nc(NC(=O)c3ccco3)sc2c1 | -2.6 | -10.6 | -3.8 | 1.4 | -11.3 | nt
CC(C)NC1=C(Cl)C(=O)c2ccccc2C1=O | 0.4 | 64.9* | 3.7 | -14.7 | 5.4 | 13.6
CCCCNC(=O)NC1(C(F)(F)F)Oc2ccccc2O1 | -0.5 | 54.9* | -5.6 | -3.7 | 3.0 | 4.0
O=C(CSc1nnc(-c2ccco2)n1Cc1ccccc1)c1ccccc1 | -0.6 | 2.3 | -8.8 | 1.3 | 6.7 | nt
CC(O)c1cccc(NC(=O)CCC(=O)O)c1 (centres undefined) | -1.4 | 8.8 | -1.7 | 1.5 | -6.8 | nt
O=c1[nH]c2ccccc2c2oc(CCl)nc12 | 21.3* | 86.7* | 0.6 | -1.9 | 10.2 | 98.6* | GSTO1 recomb ABPP=69.0
Cc1cc(C)c(NC(=O)CN2C(=O)NC3(CCCCC3)C2=O)c(Cl)c1 | nt | 54.3* | -2.7 | 0.1 | nt | 32.8
O=C(OCC(=O)c1ccccc1Cl)C1=NN(c2ccccc2)C(=O)CC1 | 8.5 | nt | nt | -0.5 | -1.5 | nt
Cc1ccc2oc(C(=O)NC3CCS(=O)(=O)C3)c(C)c2c1 (centres undefined) | -0.4 | nt | nt | nt | -1.5 | nt
CCC(=O)NCCSc1c[nH]c2ccccc12 | 4.8 | 5.3 | -3.3 | -1.8 | 1.2 | nt
O=c1[nH]c(C2CCN(S(=O)(=O)c3ccccc3C(F)(F)F)CC2)nc2c1nnn2Cc1cccc(F)c1 | -1.5 | 47.0* | nt | -1.3 | -3.3 | 50.5*
O=C(N/N=C/c1ccc(-c2ccccc2[N+](=O)[O-])o1)c1cccnc1 | 1.4 | 50.7* | 2.5 | 4.7 | -0.4 | 7.1
O=C1/C(=C\c2ccc(O)c(O)c2)N=C2CCCCCN12 | -0.3 | 44.4* | 6.5 | 1.6 | 1.0 | 5.9
COc1ccc(N(C(=O)CCl)C(C(=O)NCCc2ccccc2)c2cccs2)cc1Cl (centres undefined) | 2.2 | 89.2* | -10.5 | 9.8 | 1.5 | 90.5* | GSTO1 recomb ABPP=92.0*
COCCCNC1=C(Cl)C(=O)c2ccccc2C1=O | -1.6 | 48.4* | 0.8 | -11.2 | -3.5 | 12.5
CC(C)(C)n1nnnc1C(c1ccccc1)N1CCN(c2ccccc2)CC1 (centres undefined) | 3.4 | nt | nt | nt | -0.7 | nt
NC(=S)N/N=C/c1coc2ccc(Br)cc2c1=O | 9.1 | 4.0 | -18.9 | 2.1 | 2.6 | nt
C/C(=C/c1oc2ccc(O)cc2c1[N+](=O)[O-])N(C)C | 24.2* | 51.0* | -5.1 | -1.9 | 1.5 | 9.1
O=C(CN1C(=O)c2ccccc2C1=O)Nc1ccccc1 | -5.1 | 6.0 | nt | -3.1 | 2.3 | nt
Cc1ccc2nc(/C(C#N)=C/c3ccc(O)c(O)c3)[nH]c2c1 | 27.0* | 46.1* | nt | -18.5 | 16.2 | 50.7*
C=CCn1c(O)c(N=NC(=S)Nc2ccccc2C)c2cc(S(=O)(=O)N3CCOCC3)ccc21 | -5.8 | 42.1* | -8.5 | 0.0 | 4.0 | 7.1
CN(CC(=O)Nc1ccc(S(=O)(=O)N2CCCC2)cc1)Cc1cccc(Cl)c1Cl | -3.2 | 1.6 | -9.6 | -8.8 | -0.5 | nt
O=C(NNC(=O)c1ccc(SCC2CCCO2)c([N+](=O)[O-])c1)c1ccc(F)cc1 (centres undefined) | -1.1 | 1.7 | -1.6 | -9.2 | -0.5 | nt
COc1ccc(Cl)cc1C(=O)NC(=S)Nc1ccccc1N1CCOCC1 | -1.7 | -2.9 | nt | -2.5 | 5.5 | nt
Clc1ccccc1-c1nnc(-c2cccs2)o1 | 0.5 | 0.7 | -2.2 | -3.7 | 3.7 | nt
